Consider 13 compounds from ChEMBL document CHEMBL1125377, “Phenothiazines as lipid peroxidation inhibitors and cytoprotective agents” (1992).

Values after ≈ are worked out from the molar mass of the structure shown.

The species entered for this assay is Oryctolagus cuniculus. Nature of the assay: In vitro inhibition of iron-dependent peroxidation of rabbit brain vesicular membrane lipids. The class given is functional. The method, boiled down: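 Rabbit brain homogenized 10% w/v in 25 mM Tris-HCl with 0.15 M KCl, pH 7.5, spun 10000g for 15 min. The supernatant was given the agent in DMSO and incubated with ADP (220 μM) and FeCl3 (2 μM) at 37 °C for 1 h; the control was not incubated. TBARS read at 532 nm as MDA against a standard curve. Reported as MIC, the minimum tested concentration giving ≥50% inhibition.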

Setting [1] is: Oryctolagus cuniculus, read-out: MIC.

For orientation: MIC means the lowest concentration that inhibits growth of the organism.

`CN(C)CCOc1ccc2c(c1)Nc1ccccc1S2.CS(=O)(=O)O`: the MIC was determined as 0.26 µM.

Consider `CN(C)CCCOc1ccc2c(c1)Nc1ccccc1S2`, for which the MIC under setting [1] stood at 0.14 µM (≈ 0.0421 µg/mL).

Regarding `CN(C)CCOc1ccc2c(c1C(=O)N(C)C)Nc1ccccc1S2`, the MIC under setting [1] is 2.5 µM (≈ 0.894 µg/mL). For the compound `COc1ccc2c(c1C(=O)NCCN(C)C)Nc1ccccc1S2`, under setting [1], the MIC was 2.6 µM (≈ 0.893 µg/mL). As to `NCCOc1ccc2c(c1)Nc1ccccc1S2`, the MIC under setting [1] worked out at 0.18 µM (≈ 0.0465 µg/mL).

With `CN(C)CCOc1ccc2c(c1)N(C)c1ccccc1S2`, the MIC under setting [1] was found to be 21 µM (≈ 6.31 µg/mL). The compound `CN(C)CCOc1ccc2c(c1)Nc1ccccc1S2.Cl` registered an MIC of 0.093 µM. For `OCCN1CCN(CCOc2ccc3c(c2)Nc2ccccc2S3)CC1`, the MIC under setting [1] was found to be 0.068 µM (≈ 0.0253 µg/mL). For the compound `CN(C)CCOc1ccc2c(c1)Sc1ccccc1N2`, the MIC under setting [1] worked out at 0.056 µM (≈ 0.016 µg/mL). As to `OCCN1CCN(CCCc2ccc3c(c2)Nc2ccccc2S3)CC1`, the MIC under setting [1] was 0.17 µM (≈ 0.0628 µg/mL). For the compound `CN(C)CCCOc1ccc2c(c1)Sc1ccccc1N2`, the MIC under setting [1] worked out at 0.089 µM (≈ 0.0267 µg/mL). With `CN(C)CCCN1c2ccccc2Sc2ccc(Cl)cc21` [CHLORPROMAZINE], the MIC under setting [1] came out at 10 µM (≈ 3.19 µg/mL). Consider `c1ccc2c(c1)Nc1ccccc1S2` [PHENOTHIAZINE], for which, under setting [1], the MIC turned out to be 0.15 µM (≈ 0.0299 µg/mL).
